The results in this text go back to ChEMBL document CHEMBL1157567, “Design, synthesis, and evaluation of 2-methyl- and 2-amino-N-aryl-4,5-dihydrothiazolo[4,5-h]quinazolin-8-amines as ring-constrained 2-anilino-4-(thiazol-5-yl)pyrimidine cyclin-dependent kinase inhibitors” (J Med Chem, 2010).

Molecules are shown by their SMILES. pIC50, pKi: −log10 of the molar value. Calls of active or inactive are those of the source. The rule behind the calls is not given here.

The target in test [1] is Cyclin-dependent kinase 1/cyclin B1 (Homo sapiens, UniProt P06493). Kind of test: inhibition of CDK1/Cyclin B. Type of test: protein-complex assay. A digest of the protocol:
(§1)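 Kinase activity measured over 10-point dose-response curves to give IC50; apparent Ki derived from IC50 using the ATP Km of each kinase.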

The target of test [2] is Cyclin-dependent kinase 2/cyclin E1 (Homo sapiens, UniProt P24941). The experiment in a line: inhibition of CDK2/Cyclin E. It is filed as protein-complex assay. A digest of the protocol: as §1
Test [3] has as its target Cyclin-dependent kinase 4/cyclin D1 (Homo sapiens, UniProt P11802). The experiment in a line: inhibition of CDK4/Cyclin D1. Type of test: protein-complex assay. A digest of the protocol:
as §1

For test [4], the target named is Cyclin-dependent kinase 7/ cyclin H (Homo sapiens, UniProt P50613). Kind of test: inhibition of CDK7/Cyclin H/MAT1. It is filed as protein-complex assay. A digest of the protocol:
as §1

For a further test, the target named is CDK9/cyclin T1 (Homo sapiens, UniProt P50750). Kind of test: inhibition of CDK9/CyclinT1. It is filed as protein-complex assay. Summed up: as §1
For test [5], the system named is WI-38. The experiment in a line: Induction of apoptosis in human WI38 cells assessed as caspase 3/7 activity at 2.5 uM after 24 hrs […]. Type of test: functional, cell-based. A digest of the protocol: (§2)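 Caspase-3/7 luminescent assay: 10 000 cells seeded per well, treated 24 h; detection reagent added directly at equal volume to medium, read after further 30 min at room temperature.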

The subject of the next test is A549. The experiment in a line: Antiproliferative activity against human A549 cells after 72 hrs by MTT assay. Conditions: A549, 72 h. Type of test: functional, cell-based. Summed up: (§3)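 MTT (thiazolyl blue tetrazolium) colorimetric viability read-out after 72 h continuous exposure of cultured cells to test compound.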
(In general: Tetrazolium dyes change colour on reduction, which living cells bring about.)

The subject of the next test is HeLa. The experiment in a line: Antiproliferative activity against human HeLa cells after 72 hrs by MTT assay. Type of test: functional, cell-based. Summed up:
as §3

For a further test, the system named is HT-29. The experiment in a line: Antiproliferative activity against human HT-29 cells after 72 hrs by MTT assay. Type of test: functional, cell-based. Conditions: HT-29, 72 h. Summed up: as §3
The next test concerns MCF7. Kind of test: Antiproliferative activity against human MCF7 cells after 72 hrs by MTT assay. It is filed as functional, cell-based. The following applies: MCF7, 72 h. Summed up:
as §3

In a further test the test system is SAOS-2. Kind of test: Antiproliferative activity against human Saos2 cells after 72 hrs by MTT assay. It is filed as functional, cell-based. Conditions: SAOS-2, 72 h. A digest of the protocol:
as §3

Test [6] deals with T1, Cyclin-dependent kinase (Homo sapiens) (UniProt P06493+P11802+P24941+Q00535+Q00534+P50613+Q00526+Q00536+Q07002+P49336+Q00537+P21127+Q96Q40+Q9BWU1+O94921+P50750+Q15131+Q14004+Q8IZL9+Q9NYV4). The experiment in a line: Inhibition of CDK in human A2780 cells assessed as reduction of RNAP2 phosphorylation at Ser2 site at 5 uM after 6 hrs by Western bloting. It is filed as cell-based. Summed up:
(§4)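 Total cell lysate protein (10 µg) resolved on reducing 4-12% gradient SDS-PAGE after 6 h treatment at 5 µM; probed for RNAP-II phospho-Ser2 and phospho-Ser5 CTD alongside total RNAP-II.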
For orientation: Immunoblotting shows a protein as a band on a membrane.

Test [7] has as its target T1, Cyclin-dependent kinase (Homo sapiens). Kind of test: Inhibition of CDK in human A2780 cells assessed as reduction of RNAP2 phosphorylation at Ser5 site at 5 uM after 6 hrs by Western bloting. It is filed as cell-based. Summed up: as §4
Test [8] shares this target. Kind of test: Inhibition of CDK in human A2780 cells assessed as reduction of pRb levels at 5 uM after 6 hrs by Western bloting. Type of test: cell-based.
Test [9] shares this target. The experiment in a line: Inhibition of CDK in human A2780 cells assessed as increase in p53 levels at 5 uM after 6 hrs by Western bloting. Type of test: cell-based.
Test [10] concerns A2780. The experiment in a line: Induction of apoptosis in human A2780 cells assessed as caspase 3/7 activity at 2.5 uM after 24 hrs […]. It is filed as functional, cell-based. A digest of the protocol:
as §2

For test [11], the system named is A2780. Kind of test: Induction of apoptosis in human A2780 cells assessed as TUNEL-positive cells at 5 uM after 24 hrs by TUNEL assay-based flow cytometric analysis. It is filed as functional. A digest of the protocol:
(§5)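 Cells exposed 24 h to 5 µM compound or assay diluent alone; TUNEL labelling with flow cytometry, 10 000 cells collected; apoptotic (TUNEL-positive) fraction gated against DNA-content cell cycle stage.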
In general terms: A flow cytometer gives signals particle by particle.

Test [12] deals with WI-38. The experiment in a line: Induction of apoptosis in human WI38 cells assessed as TUNEL-positive cells at 5 uM after 24 hrs by TUNEL assay-based flow cytometric analysis. Type of test: functional. Summed up: as §5

Sequence of CDK9/cyclin T1 (O60563 whole entry): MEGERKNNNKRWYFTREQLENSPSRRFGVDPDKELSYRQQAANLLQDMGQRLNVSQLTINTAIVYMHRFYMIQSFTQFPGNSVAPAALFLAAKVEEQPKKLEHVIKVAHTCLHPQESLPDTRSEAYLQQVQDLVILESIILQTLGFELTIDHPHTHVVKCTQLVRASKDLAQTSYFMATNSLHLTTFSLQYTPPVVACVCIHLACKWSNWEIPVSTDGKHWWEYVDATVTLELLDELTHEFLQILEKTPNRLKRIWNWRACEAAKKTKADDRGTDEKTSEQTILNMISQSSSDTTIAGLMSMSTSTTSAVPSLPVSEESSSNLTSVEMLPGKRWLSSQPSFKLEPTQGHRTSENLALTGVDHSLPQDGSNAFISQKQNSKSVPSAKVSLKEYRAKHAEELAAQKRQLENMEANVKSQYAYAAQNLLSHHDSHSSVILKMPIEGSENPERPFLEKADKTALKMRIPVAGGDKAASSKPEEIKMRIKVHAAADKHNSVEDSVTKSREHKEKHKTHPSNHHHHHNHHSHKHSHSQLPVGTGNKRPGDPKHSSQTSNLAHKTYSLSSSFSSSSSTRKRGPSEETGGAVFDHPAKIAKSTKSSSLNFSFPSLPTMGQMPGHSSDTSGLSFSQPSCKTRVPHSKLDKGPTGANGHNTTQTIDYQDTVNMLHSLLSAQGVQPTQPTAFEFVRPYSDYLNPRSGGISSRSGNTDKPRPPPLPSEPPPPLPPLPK
Sequence of CDK9/cyclin T1 (P50750 whole entry): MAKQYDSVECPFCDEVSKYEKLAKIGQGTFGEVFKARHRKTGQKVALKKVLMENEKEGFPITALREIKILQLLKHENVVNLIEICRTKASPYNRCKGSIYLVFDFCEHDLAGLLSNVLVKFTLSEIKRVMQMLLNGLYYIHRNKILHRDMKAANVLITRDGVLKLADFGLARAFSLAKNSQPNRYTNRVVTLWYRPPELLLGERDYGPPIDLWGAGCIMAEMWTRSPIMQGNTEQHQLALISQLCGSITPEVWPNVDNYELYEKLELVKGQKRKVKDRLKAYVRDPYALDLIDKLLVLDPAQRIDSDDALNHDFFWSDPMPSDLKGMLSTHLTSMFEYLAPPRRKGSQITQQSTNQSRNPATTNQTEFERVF
Sequence of Cyclin-dependent kinase 1/cyclin B1 (P06493 whole entry): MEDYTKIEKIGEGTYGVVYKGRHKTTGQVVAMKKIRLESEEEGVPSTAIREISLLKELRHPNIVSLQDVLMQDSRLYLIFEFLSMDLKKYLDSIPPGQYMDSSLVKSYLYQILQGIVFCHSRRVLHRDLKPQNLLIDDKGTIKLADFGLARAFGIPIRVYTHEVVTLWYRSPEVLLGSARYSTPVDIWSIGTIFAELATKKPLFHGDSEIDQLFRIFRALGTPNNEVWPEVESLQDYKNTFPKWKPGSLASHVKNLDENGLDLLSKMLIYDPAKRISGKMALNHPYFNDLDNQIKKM
Sequence of Cyclin-dependent kinase 1/cyclin B1 (P14635 whole entry, further chain): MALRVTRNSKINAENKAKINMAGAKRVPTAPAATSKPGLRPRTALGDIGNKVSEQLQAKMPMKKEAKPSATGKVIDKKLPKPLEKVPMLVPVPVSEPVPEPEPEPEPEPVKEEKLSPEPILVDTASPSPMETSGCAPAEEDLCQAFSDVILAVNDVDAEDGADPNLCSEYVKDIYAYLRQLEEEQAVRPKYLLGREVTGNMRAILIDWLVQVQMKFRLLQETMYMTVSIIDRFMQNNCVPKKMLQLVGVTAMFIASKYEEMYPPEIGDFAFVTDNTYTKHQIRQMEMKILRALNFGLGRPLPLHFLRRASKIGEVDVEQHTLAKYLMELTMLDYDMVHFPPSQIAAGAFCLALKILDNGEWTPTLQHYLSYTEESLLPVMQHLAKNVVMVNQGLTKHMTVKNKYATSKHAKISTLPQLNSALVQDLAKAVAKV
Sequence of Cyclin-dependent kinase 4/cyclin D1 (P11802 whole entry): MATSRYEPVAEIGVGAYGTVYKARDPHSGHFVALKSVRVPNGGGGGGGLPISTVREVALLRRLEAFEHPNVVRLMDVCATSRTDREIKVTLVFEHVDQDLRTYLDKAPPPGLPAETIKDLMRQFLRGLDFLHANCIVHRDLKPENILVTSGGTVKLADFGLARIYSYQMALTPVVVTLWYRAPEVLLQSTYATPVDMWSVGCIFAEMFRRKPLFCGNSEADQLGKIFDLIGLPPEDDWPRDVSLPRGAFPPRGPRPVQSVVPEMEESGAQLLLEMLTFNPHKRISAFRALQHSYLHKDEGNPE
Sequence of Cyclin-dependent kinase 4/cyclin D1 (P24385 whole entry, further chain): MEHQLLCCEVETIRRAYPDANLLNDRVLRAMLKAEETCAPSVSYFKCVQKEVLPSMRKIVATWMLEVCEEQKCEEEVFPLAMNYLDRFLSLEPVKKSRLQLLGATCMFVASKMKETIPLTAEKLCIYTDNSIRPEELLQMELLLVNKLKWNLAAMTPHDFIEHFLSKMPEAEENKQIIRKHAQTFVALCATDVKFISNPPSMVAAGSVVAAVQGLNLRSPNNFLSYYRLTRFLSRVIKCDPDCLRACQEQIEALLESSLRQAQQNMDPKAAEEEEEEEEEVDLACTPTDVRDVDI
Sequence of Cyclin-dependent kinase 7/ cyclin H (P51946 whole entry): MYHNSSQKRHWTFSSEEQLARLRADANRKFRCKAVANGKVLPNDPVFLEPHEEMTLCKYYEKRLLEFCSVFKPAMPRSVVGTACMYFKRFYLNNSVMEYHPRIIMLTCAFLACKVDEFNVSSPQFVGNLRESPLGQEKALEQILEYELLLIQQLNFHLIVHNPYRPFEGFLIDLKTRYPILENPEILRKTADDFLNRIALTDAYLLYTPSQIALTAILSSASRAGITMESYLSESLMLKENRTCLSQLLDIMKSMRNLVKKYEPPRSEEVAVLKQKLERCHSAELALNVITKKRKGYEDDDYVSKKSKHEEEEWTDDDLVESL
Sequence of Cyclin-dependent kinase 7/ cyclin H (P50613 whole entry): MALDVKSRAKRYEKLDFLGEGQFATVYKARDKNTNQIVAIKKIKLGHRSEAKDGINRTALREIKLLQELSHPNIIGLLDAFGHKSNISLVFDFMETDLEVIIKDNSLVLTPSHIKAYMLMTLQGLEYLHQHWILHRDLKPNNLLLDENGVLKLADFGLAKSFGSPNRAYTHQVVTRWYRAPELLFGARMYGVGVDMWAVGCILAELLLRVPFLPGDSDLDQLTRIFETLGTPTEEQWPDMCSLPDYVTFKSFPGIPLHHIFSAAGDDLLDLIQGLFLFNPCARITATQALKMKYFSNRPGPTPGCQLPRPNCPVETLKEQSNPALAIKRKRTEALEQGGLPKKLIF

As to `COC(=O)c1ccc(Nc2ncc3c(n2)-c2sc(C)nc2CC3)cc1`, the pKi is 6.15 in test [1]; 6.04 in test [2]; 5.62 in test [3]; 5.20 in test [4]; 6.17 at CDK9/cyclin T1.

For `Cc1nc2c(s1)-c1nc(Nc3cccc([N+](=O)[O-])c3)ncc1CC2`, the outcome in the test with WI-38 [5] was inactive. Further, the pKi in [1] was 6.49; in test [2], 7.64; in test [3], 5.70; in test [4], 6.10; at CDK9/cyclin T1, 8.70. Further, the pIC50 in the test on A549 is 6.16; in the test with HeLa, 5.96; with HT-29, 5.85; in the test with MCF7, 5.77; with SAOS-2 it was 5.92. Besides, the result (in [6]; in test [7]; in test [8]; in [9]; in the test on A2780 [10]) was Active. The Activity was determined as 20% with A2780 [11] and 0.7% in the test on WI-38 [12].

As for `Cc1nc2c(s1)-c1nc(Nc3cccc(O)c3)ncc1CC2`, the pKi in [1] was 6.44; in test [2], 7.96; in test [3] it was 6.24; in test [4], 7.28; at CDK9/cyclin T1, 7.49.

Take `COc1ccc(Nc2ncc3c(n2)-c2sc(C)nc2CC3)cn1`: the pKi was 7.11 in [1]; 7.31 in [2]; 6.92 in [3]; 5.96 in [4]; 6.00 at CDK9/cyclin T1.

For `Cc1nc2c(s1)-c1nc(Nc3ccc(Cl)nc3)ncc1CC2`, the pKi is 7.72 in [1]; 7.60 in [2]; 7.40 in [3]; 5.85 in test [4]; 5.92 on CDK9/cyclin T1.

Regarding `Cc1nc2ccc3cnc(N(C)c4cccc([N+](=O)[O-])c4)nc3c2s1`, the pKi was 5.12 in [1]; 5.80 in test [2]; below 5.00 in test [3]; below 5.00 in test [4]; below 5.00 at CDK9/cyclin T1.

As to `Cc1nc2c(s1)-c1nc(Nc3ccc(N4CCOCC4)cc3)ncc1CC2`, the negative-log Ki (pKi) is 4.82 in [1]; 6.70 in [2]; below 5.00 in test [3]; 6.00 in [4]; 6.19 on CDK9/cyclin T1.

Regarding `Cc1nc2c(s1)-c1nc(Nc3ccc([N+](=O)[O-])cc3)ncc1CC2`, the pKi in test [1] is 6.51; in [2], 6.89; in [3], below 5.00; in test [4], 5.32; on CDK9/cyclin T1, 6.85.

In the case of `Cc1nc2c(s1)-c1nc(Nc3ccccc3)ncc1CC2`, the negative logarithm of the Ki (pKi) in [1] is 6.12; in test [2], 9.00; in test [3], 6.05; in test [4] it was 5.66; at CDK9/cyclin T1, 6.59.

As for `Nc1nc2c(s1)-c1nc(Nc3ccccc3)ncc1CC2`, the negative-log Ki (pKi) in [1] is 6.20; in test [2], 7.06; in test [3], 6.48; in test [4], 5.92; at CDK9/cyclin T1, 6.96.

On to `Cc1nc2c(s1)-c1nc(N(C)c3cccc([N+](=O)[O-])c3)ncc1CC2`, for which the pKi in test [1] was 5.57; in test [2], 6.23; in test [3], below 5.00; in test [4], 5.74; on CDK9/cyclin T1 it was 4.92.

On to `Cc1nc2c(s1)-c1nc(Nc3ccc(O)cc3)ncc1CC2`, for which the pKi in [1] is 6.70; in test [2], 9.00; in [3], 6.27; in test [4] it was 6.52; at CDK9/cyclin T1 it was 6.31.

Turning to `Cc1nc2ccc3cnc(Nc4ccccc4)nc3c2s1`, the negative logarithm of the Ki (pKi) in test [1] is 5.77; in test [2], 7.62; in test [3], 5.57; in test [4] it was below 5.00; at CDK9/cyclin T1, below 5.00.

Consider `Cc1nc2c(s1)-c1nc(Nc3ccc(N(C)C)cc3)ncc1CC2`, for which the pKi was 5.60 in test [1]; 8.00 in test [2]; 7.43 in [3]; 7.22 in [4]; 6.19 on CDK9/cyclin T1.

Turning to `Cc1nc2c(s1)-c1nc(N)ncc1CC2`, the negative logarithm of the Ki (pKi) (in test [1]; in test [2]; in test [3]; in test [4]; at CDK9/cyclin T1) was below 5.00 each time.

Turning to `Nc1nc2c(s1)-c1nc(Nc3cccc([N+](=O)[O-])c3)ncc1CC2`, the pKi in test [1] is 7.74; in test [2] it was 9.00; in test [3], 6.89; in test [4] it was 6.85; on CDK9/cyclin T1 it was 8.52.

As for `Cc1nc2c(s1)-c1nc(Nc3ccc(C(F)(F)F)cc3)ncc1CC2`, the negative logarithm of the Ki (pKi) in test [1] was 6.02; in test [2], 6.80; in test [3] it was 5.31; in test [4], below 5.00; at CDK9/cyclin T1 it was 5.72.

On to `CN(C)c1ccc(Nc2ncc3c(n2)-c2sc(N)nc2CC3)cc1`, for which the negative-log Ki (pKi) in [1] was 7.01; in [2] it was 7.51; in test [3] it was 6.33; in test [4], 6.30; at CDK9/cyclin T1, 6.80.

A word on the pKi: it is −log10 of the Ki, conventionally taken in molar units. Low values mean a large Ki, high ones a small Ki. What is called pIC50 is the negative decadic logarithm of the IC50, by convention in mol/L. Higher therefore signals a small IC50.
